Assay outcomes from PubChem.
Mac1 fbg inh = blocks human CD11b/CD18 adhesion to fibrinogen; 93,000 tested, 0.54% active; P05107+P11215; AID 1497; inhibition, % at 10 µM; K562 CD11b/CD18 adhesion to fibrinogen, ATPlite luminescence; Mn2+ added to activate the integrin;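 active = primary inhibition of 50% or more at 10 µM, then 40% or more on retest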
CD11b adhes enh = enhancers of human CD11b/CD18 binding to fibrinogen. P05107+P11215. K562 CD11b/CD18 adhesion to fibrinogen, ATPlite luminescence. activation, % at 10 µM. 93,000 tested, 0.07% active. AID 1499;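 active = 10 µM primary screen giving 50% or more activity, confirmed by 40% or more on retest at that dose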
RORA act = activators of human nuclear receptor RORA | 65,000 tested, 1.5% active | AID 560 | CHO-K1 Gal4-RORA LBD luciferase reporter, luminescence; percent increase over mock-subtracted basal signal | activation, % at 10 µM;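 active = activation above the mean of all tested compounds plus 3 SD, cut at about 49% in these data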;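 note: 0% = DMSO-treated RORA cells and 100% = added signal equal to DMSO minus mock-transfected cells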
MT1-MMP txn act = activates MT1-MMP transcription | HT1080 MT1-MMP promoter luciferase reporter, luminescence, overnight; stronger effect = higher value | activation factor at 10 µM | 86,000 tested, 0.16% active;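 active = activation factor of at least 2 for MT1-MMP transcription at 10 µM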
SF1 activator = activates the human nuclear receptor SF-1; Q13285; CHO-K1 Gal4-SF-1 LBD luciferase reporter; % increase over DMSO SF-1-specific signal; AID 522; 65,000 tested, 1.9% active; activation, % at 10 µM;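 active = activation above the mean activation of all tested compounds plus 3 SD, cut at about 50% in these data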
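Test system: CHO-K1 cells with Gal4–hSF-1 LBD chimera plus Gal4-driven luciferase; Input: 4,000 cells/well; Compound: 10 µM only; Times: 20 h compound treatment, 37 °C; Measured by: steady-glow luciferase luminescence, read after 15 min reagent incubation; Measure: percent activation versus DMSO; Control set: DMSO and mock-transfected background; Replicates: one test per compound.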
TNAP act mid DEA = activates human TNAP at intermediate phosphate acceptor concentration; AID 813; purified TNAP, CDP-star luminescence, 100 mM DEA, 30 min; stronger effect = higher value; scale: 0 levamisole-inhibited, 1 vehicle-only enzyme; activation factor at 20 µM; 64,000 tested, under 10 active; P05186;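 active = activation factor of at least 2 at 20 µM, relative to controls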
Target sequence (P05186 whole entry, looked up): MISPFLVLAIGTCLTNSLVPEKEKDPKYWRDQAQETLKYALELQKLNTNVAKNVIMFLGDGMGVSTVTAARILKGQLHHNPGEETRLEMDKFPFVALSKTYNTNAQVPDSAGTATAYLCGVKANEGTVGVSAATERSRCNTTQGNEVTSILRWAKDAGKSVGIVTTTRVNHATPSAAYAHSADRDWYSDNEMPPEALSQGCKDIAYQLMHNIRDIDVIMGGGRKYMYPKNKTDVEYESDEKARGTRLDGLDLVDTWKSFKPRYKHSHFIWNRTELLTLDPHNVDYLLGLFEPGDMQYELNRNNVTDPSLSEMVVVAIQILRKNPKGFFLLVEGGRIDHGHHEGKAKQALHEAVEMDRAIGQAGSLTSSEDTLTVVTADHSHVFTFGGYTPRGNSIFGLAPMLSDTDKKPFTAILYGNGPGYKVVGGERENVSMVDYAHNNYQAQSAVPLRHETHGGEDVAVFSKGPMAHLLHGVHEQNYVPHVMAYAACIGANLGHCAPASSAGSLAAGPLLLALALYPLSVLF
* hit, by the source's call; · = not tested or not shown; ! = a repeat was not active. In the library only some 2.1% were active in any assay of this set; here they are far more common.

SMILES	Mac1 fbg inh	CD11b adhes enh	RORA act	MT1-MMP txn act	SF1 activator	TNAP act mid DEA
CCC1CCCCN1C(=O)CSc1nnc(-c2ccc3c(c2)OCCO3)o1 (centres undefined)	-9.5	-1.9	2.6	1.2	-25.8	1
COC(=O)c1ccc(O)c(Sc2cc(C(=O)OC)ccc2O)c1	97.8*	-7.0	-19.6	1.3	-7.7	1.1
NC(=O)c1ccc(NC(=O)C2CCCO2)cc1 (centres undefined)	·	·	·	1.1	·	·
O=C(NC(Nc1ncc(S(=O)(=O)c2ccc([N+](=O)[O-])cc2)s1)(C(F)(F)F)C(F)(F)F)c1ccc(Cl)cc1	95.9*	-5.1	·	·	·	·
CN(C)c1ccc(-n2cc3c(=O)n(C)c(=O)n(C)c3c2)cc1	-13.4	0.2	48.7*	1.5	14.4	1
O=C(NC1CC1)C1CCN(c2ncnc3c2sc2cccc(F)c23)CC1	-1.7	4.2	·	·	·	·
COCC(=O)Nc1nnc(C2CCCCC2)s1	-2.1	-0.6	51.5*	1.1	34.3	0.9
Clc1ccc(-c2nnc(-c3ccccc3Cl)o2)cc1	-1.3	-5.1	86.5*	1.5	19.3	1.1
O=C(Nc1cccc2nsnc12)c1cccs1	-12.0	-0.3	78.2*!	1.7	24.2	0.9
O=C(Nc1cccc(Br)c1)c1ccn[nH]1	3.5	-1.8	54.2*	1.7	31.3	1.1
O=C(Nc1ccc2c(c1)OCCO2)c1cnc2n(c1=O)CCS2	-12.2	-4.3	88.1*	1.4	91.0*	0.8
O=C(CN1CCN(Cc2ccc(Cl)cc2)C1=O)NCCCN1CCN(c2ccc(F)cc2)CC1	56.7*	-4.0	·	1.1	·	·
CNc1sc(C(=O)c2cccs2)c(N)c1-c1nc2ccccc2s1	2.1	22.2	32.5	1.9	79.3*	0.8
Cc1ccc(C2/C(=C(\O)c3cnn(-c4ccccc4)c3C)C(=O)C(=O)N2CCN(C)C)o1 (centres undefined)	·	·	8.6	1.8	52.7*	1
COc1cccc(/C=N/n2cnc3ccccc32)c1OC	14.2	-5.8	·	1.3	·	·
O=C(c1ccc2c(c1)OCCCO2)c1cccs1	-2.2	1.4	22.2	1.4	53.7*	0.9
COc1cccc(-c2noc(-c3cccs3)n2)c1	-3.9	1.5	66.5*	1.3	-8.4	0.9
CCCCC1CCC(C(=O)NCc2ccc3c(c2)OCO3)CC1 (centres undefined)	-22.9	0.9	·	1.2	·	·
CC(C)CNC(=O)COc1ccccc1[N+](=O)[O-]	-6.8	-0.6	·	·	·	·
Cn1nccc1C(=O)OCC(=O)Nc1nc(-c2ccccc2)cs1	-3.3	-3.3	45.7	1.5	49.6*	1
Cc1occc1C(=O)NNC(=S)Nc1cccc([N+](=O)[O-])c1	13.1	-3.1	·	·	·	·
Cc1cc(C)c2nc(NC(=O)c3cc(C)on3)sc2c1	-42.1	-1.5	·	1.3	·	·
O=C(Nc1ccc2nc(-c3ccc(Br)o3)[nH]c2c1)c1ccco1	·	·	54.7*	1.3	30.4	0.9
CC(=O)Nc1nc(-c2ccccc2)ns1	·	·	·	1.6	·	·
O=C(CCCOc1ccc(Cl)cc1)NCC1CCCO1 (centres undefined)	·	·	·	1.1	·	·
SMILES	Mac1 fbg inh	CD11b adhes enh	RORA act	MT1-MMP txn act	SF1 activator	TNAP act mid DEA
O=C(N/N=C/c1cccc([N+](=O)[O-])c1)C1CC1c1ccccc1 (centres undefined)	-7.2	29.4	·	·	·	·
O=C(NCCC1=CCCCC1)c1cnc2n(c1=O)CCS2	·	·	33.5	1.7	51.3*	·
c1ccc2nc3c(nc2c1)sc1nc2ccccc2n13	1.4	2.0	-12.8	1	6.2	0.9
CCOc1ccc(-c2nnc(-c3cccs3)o2)cc1OCC	4.6	-0.4	52.8*	1.4	16.8	0.9
CCc1ccc2nc(NC(=O)c3cc(C)on3)sc2c1	·	·	69.3*	1.3	117.3*	0.9
O=C(CSCc1cccc(F)c1)N1CCN(c2ccccc2)CC1	-3.7	3.7	52.6*	1.4	30.8	0.9
CCN1CCN(Cc2ccc3c(c2)Cc2ccccc2-3)CC1	13.4	-4.2	26.6	1.1	35.5	1
CCOC(=O)C(=O)Nc1nnc(C2CCCCC2)s1	-7.3	8.6	·	1.1	·	·
COc1ccccc1N1CCN(C(=O)c2cc3c(s2)CCC3)CC1	47.9	69.7*	·	1.2	·	·
CC1CCN(C(=O)c2cc(-c3ccccc3O)on2)CC1	-0.2	0.6	63.8*	1.2	99.1*	1
C/C(=C\C(=O)c1ccc(Br)cc1)NCc1ccc(C)cc1	81.0*	-10.9	·	1.2	·	·
CCOc1ccc(-c2nnc(-c3ccco3)o2)cc1OCC	-19.0	-3.5	21.6	2.1*	41.6	0.9
O=c1n(S(=O)(=O)c2cccc3cccnc23)c2ccccc2n1S(=O)(=O)c1cccc2cccnc12	8.0	-5.1	·	1.1	·	·
O=C(NCCc1c[nH]c2ccccc12)c1cnc2sccn2c1=O	-4.2	4.1	38.5	1.8	59.8*	1
CCc1ccccc1Nc1nc(N)nc(COC(=O)c2cccn2C)n1	-15.0	2.4	28.4	1.7	30.7	1
CCOC(=O)C(Sc1cc(C)nc(N)n1)C(C)=O (centres undefined)	4.1	-4.5	·	1	·	·
COc1ccc(NC(=O)c2cc(C(C)C)on2)c(OC)c1	4.9	-3.3	69.5*	1.5	50.4*	0.9
CCCc1cc(C(=O)Nc2cccnc2)no1	-5.4	-1.6	14.3	1.4	-0.8	0.9
O=C(OCc1nc2ccccc2s1)C1CCN(C2=NS(=O)(=O)c3ccccc32)CC1	21.1	0.0	25.6	1.6	53.0*	0.9
O=C(Nc1ccc2c(c1)OCO2)c1cc(C2CC2)on1	12.1	-0.9	59.7*	1	48.8	0.9
CC(=O)Oc1ccc2cc(-c3nc4ccccc4n3C)c(=O)oc2c1	-0.8	0.8	76.1*	1.5	64.6*	1
CCOC(=O)C1=C(C)N(CCCC(=O)N(Cc2ccc3c(c2)OCO3)C(C(=O)NC(C)(C)C)c2ccc3c(c2)OCO3)C(=O)NC1c1ccc(Br)cc1 (centres undefined)	·	·	·	1.2	·	·
Nc1c(C(=O)Nc2ccc3c(c2)OCCO3)nnn1CCc1ccccc1	-2.2	-1.1	141.9*	1.1	92.4*	0.8
O=C(C1COc2ccccc2O1)N1CCCC1 (centres undefined)	-13.7	-1.1	·	1.1	·	0.9
O=C(c1cccc(F)c1)N1CCN(C(=O)c2cc3ncc(Br)cn3n2)CC1	-2.8	0.8	·	1.2	·	·
SMILES	Mac1 fbg inh	CD11b adhes enh	RORA act	MT1-MMP txn act	SF1 activator	TNAP act mid DEA
Cc1ccc(NC(=O)NC2CCCCC2)cc1Cl	-34.9	-2.9	105.5*	1.3	73.8*	1
CCCc1cc2c(=O)c(-c3ccc4c(c3)OCCO4)coc2cc1OC(=O)c1ccco1	·	·	·	1.3	·	·
CC(=O)c1ccc(NC(=O)C(C)OC(=O)COc2ccc(C#N)cc2)cc1 (centres undefined)	-8.2	2.7	·	·	·	·
NC(=O)c1c(NC(=O)Cc2cccs2)sc2c1CCC2	·	·	25.2	1.1	51.2*	0.8
COC(=O)c1ccc(C(NC(=O)OCc2ccccc2)/C(=C/[C@@H](C)C(=O)N(C)Cc2ccccc2)C(F)(F)F)cc1 (some centres undefined)	·	·	·	1.2	·	·
COC(=O)Nc1ccc(S(=O)(=O)N2CCCc3ccccc32)cc1	9.0	-1.2	53.4*	0.7	36.7	1
O=C(Oc1ccc2c3c(c(=O)oc2c1)CCC3)c1ccccc1[N+](=O)[O-]	-1.8	0.8	·	·	·	·
